Test results: publication PMC7386824 (Journal of medicinal chemistry, 2020)
“Also recorded” adds a separate entry of the source.

Columns and labels:
HCMV Towne [1] = assay: add-on and removal assays, luciferase activity at 72 hpi; format: cell-based, human cytomegalovirus; conditions: for HCMV suppression when compound removed at 6 h (removal assay) / activity when added at or after 24 hpi (add-on assay): HCMV Towne MOI 1, luciferase 72 hpi; for time of anti-HCMV activity: add-on and removal assays; for timing of activity in the add-on assay / timing of activity in the removal assay: compared with GCV
HSV2 = assay: plaque reduction assay, HSV2 clinical isolate in Vero cells; format: cell-based, herpes simplex 2
HCMV Towne [2] = assay: viral DNA replication and DNA load in supernatants, US17 real-time PCR; format: cell-based, human cytomegalovirus; conditions: HCMV Towne MOI 0.1; NFU1827 5 μM, MLS8554 2 μM, MLS8091 1.5 μM, NCGC2955 3 μM; GCV 5 μM
HCMV Towne [3] = assay: Western blot of viral protein expression in HCMV-infected HFFs; format: cell-based, human cytomegalovirus
HSV1 = assay: plaque reduction assay, HSV1 clinical isolate in Vero cells; format: cell-based, herpes simplex 1
MCMV Smith strain = assay: plaque reduction assay, MCMV in MEFs; format: cell-based, mouse CMV
HCMV Towne [4] = assay: HCMV entry, indirect immunofluorescence assay for pp65; format: cell-based, human cytomegalovirus; conditions: 24 h pretreatment; MLS8969 3 μM, heparin 30 μM, GCV 5 μM; IFA 2 hpi
MEFs = assay: toxicity to MEFs; format: cell-based, mouse
Outline: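 Uninfected mouse embryonic fibroblasts were exposed to test compound for 72 h or 8–10 days, the same time points as the antiviral assays. MTT (5 mg/mL stock in PBS) was then added, the plates were shaken at 150 rpm for 5 min and incubated at 37 °C for 2–3 h. Formazan formed by living cells was read as absorbance at 560 nm.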

[5] = tested on: HCMV Towne (pp28-luciferase); assay: pp28-luciferase recombinant HCMV Towne, luciferase activity at 72 hpi in HFFs; format: cell-based, human cytomegalovirus
EBV = assay: inhibition of lytic EBV replication in AKATA cells, real-time PCR; format: cell-based, Epstein Barr virus
HCMV Towne [6] = assay: drug combination with letermovir, plaque reduction assay, Bliss model; format: cell-based, human cytomegalovirus; conditions: Human betaherpesvirus 5, read-out: EC50 (Compound 1, letermovir alone)

Molecule	activity against HSV2 (in words) (HSV2)	viral DNA replication in cells (HCMV Towne [2])	viral DNA yield in supernatants (HCMV Towne [2])	viral protein expression (Western blot) (HCMV Towne [3]; MOI 1, 72 hpi)	activity against HSV1 (in words) (HSV1)	activity against MCMV (in words) (MCMV Smith strain)	inhibition of HCMV entry (pp65 nuclear staining) (HCMV Towne [4])	also measured
CCN1CCN(CCCNC(=O)c2ccc3c(c2)sc2nc(-c4ccc(OC)cc4)cn23)CC1 [NFU1827, N-[3-(4-ethylpiperazin-1-yl)propyl]-4-(4-methoxyphenyl)-7-thia-2,5-diazatricyclo [6.4.0.02,6] dodeca-1(8),3,5,9,11-pentaene-10-carboxamide]	no activity	significantly reduced	significantly reduced	reduced the level of both IE1 and IE2	no activity	no activity		HCMV suppression when compound removed at 6 h (removal assay) (HCMV Towne [1]): significant HCMV suppression; activity when added at or after 24 hpi (add-on assay) (HCMV Towne [1]): lost its ability to inhibit HCMV; time of anti-HCMV activity (HCMV Towne [1]): 0–24 hpi
Nc1nc2c(ncn2COC(CO)CO)c(=O)[nH]1 [GCV, Ganciclovir]							did not affect pp65 nuclear staining	
CC(C)NC(=O)C1CCN(C(=O)c2cc3sccc3n2Cc2ccc(Cl)cc2)CC1 [NCGC2955, 1-(4-(4-chIorobenzyl)-4H-thieno[3,2-b]pyrrole-5-carbonyl)-N-isopropyIpiperidine-4-carboxamide]		modest	modest	strong reduction in viral protein expression including IE1 and IE2				concentration at which toxicity to MEFs was observed (MEFs): ≥ 10 µM; timing of activity in the add-on assay (HCMV Towne [1]): overlapped with that of GCV; timing of activity in the removal assay (HCMV Towne [1]): longer activity than GCV; dose response in pp28-luciferase assay [5]: did not show a full dose response
COc1ccc(Cl)cc1C(=O)Nc1ccc(NC(=O)c2ccco2)cc1 [MLS8969]	did not inhibit			no inhibition of viral protein expression	did not inhibit	did not inhibit	inhibited HCMV entry only at MOI of 0.1	reduction of luciferase activity ([5]; compound added after infection, MOI of 1 PFU/cell, 72 hpi): minimal reduction in luciferase activity; inhibition of luciferase activity ([5]; compound added before infection, range of MOIs): MOI-dependent inhibition of luciferase activity; viral protein expression (Western blot) (HCMV Towne [3]; pretreatment followed by infection at low MOI (0.01), 72 hpi): decreased IE1/2, pp65, UL84 and UL44 protein levels; activity against EBV (in words) (EBV): did not inhibit
Heparin							inhibited HCMV entry	
COc1cccc(N2CCN(C3=Nc4c(F)cccc4[C@H](CC(=O)O)N3c3cc(C(F)(F)F)ccc3OC)CC2)c1 [Letermovir]								EC50 (HCMV Towne [6]): 1.1 ± 0.1 nM
CCc1ccc(NC(=O)[C@H](Cc2c[nH]c3ccccc23)NC(=O)[C@@H]2Cc3ccccc3CN2)cc1 [MLS8554]	active	significantly reduced	significantly reduced	reduced IE2, UL44, UL84 and pp65 protein levels	active			HCMV suppression when compound removed at 6 h (removal assay) (HCMV Towne [1]): near complete; activity when added at or after 24 hpi (add-on assay) (HCMV Towne [1]): activity was significantly reduced; time of anti-HCMV activity (HCMV Towne [1]): 0–24 hpi
Nc1c(S(=O)(=O)c2cccs2)c2nc3ccccc3nc2n1Cc1ccccc1 [MLS8091]	did not inhibit	higher than that achieved with GCV	not significantly different from GCV	Inhibition of all viral proteins	did not inhibit	did not inhibit		timing of activity in the add-on assay (HCMV Towne [1]): overlapped with that of GCV; timing of activity in the removal assay (HCMV Towne [1]): showed earlier effects; activity against EBV (in words) (EBV): did not inhibit; also recorded: not active
